Assay results as given in article PMC3180640 (Frontiers in Pharmacology, 2011).

What was measured:
human wt-CFTR [1] = target: T1, human wt-CFTR (Homo sapiens, UniProt P13569); test: Fluorescence assay of CFTR channel function; format: cell-based; conditions: FRT cells expressing wild-type CFTR, in the presence of 0.1 μmol/L forskolin
rat colonic mucosa = test: Short-circuit current assay on rat colonic mucosa; conditions: rat distal colonic mucosa
human wt-CFTR [2] = target: T1, human wt-CFTR; format: cell-based
[3] = system: mouse tracheal submucosal glands; test: Measurement of individual submucosal gland fluid secretion in mouse trachea; conditions: 10 μmol/L osthole in serosal bathing solution
How it was run: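 Cranial segment of freshly excised mouse trachea mounted on a sponge, soaked in Krebs–Henseleit solution, mucosal side up in a humidified 5% CO2/95% air chamber at 37°C. Mucosa cleared with saline, nitrogen-dried, then covered with saline-saturated oil. Some tissues pre-incubated 30 min with 20 μmol/L CFTRinh-172. Gland droplets imaged by reflected-light microscopy after stimulation; secretion rate computed from droplet diameter assuming hemispherical shape.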

ΔF508-CFTR [4] = conditions: read-out: affinity in potentiating ΔF508-CFTR; ref Xu et al., 2008; cited from earlier work
ΔF508-CFTR [5] = test: Potentiation of ΔF508-CFTR; format: cell-based; conditions: ΔF508-CFTR versus wt-CFTR

T1 sequence (P13569 whole entry): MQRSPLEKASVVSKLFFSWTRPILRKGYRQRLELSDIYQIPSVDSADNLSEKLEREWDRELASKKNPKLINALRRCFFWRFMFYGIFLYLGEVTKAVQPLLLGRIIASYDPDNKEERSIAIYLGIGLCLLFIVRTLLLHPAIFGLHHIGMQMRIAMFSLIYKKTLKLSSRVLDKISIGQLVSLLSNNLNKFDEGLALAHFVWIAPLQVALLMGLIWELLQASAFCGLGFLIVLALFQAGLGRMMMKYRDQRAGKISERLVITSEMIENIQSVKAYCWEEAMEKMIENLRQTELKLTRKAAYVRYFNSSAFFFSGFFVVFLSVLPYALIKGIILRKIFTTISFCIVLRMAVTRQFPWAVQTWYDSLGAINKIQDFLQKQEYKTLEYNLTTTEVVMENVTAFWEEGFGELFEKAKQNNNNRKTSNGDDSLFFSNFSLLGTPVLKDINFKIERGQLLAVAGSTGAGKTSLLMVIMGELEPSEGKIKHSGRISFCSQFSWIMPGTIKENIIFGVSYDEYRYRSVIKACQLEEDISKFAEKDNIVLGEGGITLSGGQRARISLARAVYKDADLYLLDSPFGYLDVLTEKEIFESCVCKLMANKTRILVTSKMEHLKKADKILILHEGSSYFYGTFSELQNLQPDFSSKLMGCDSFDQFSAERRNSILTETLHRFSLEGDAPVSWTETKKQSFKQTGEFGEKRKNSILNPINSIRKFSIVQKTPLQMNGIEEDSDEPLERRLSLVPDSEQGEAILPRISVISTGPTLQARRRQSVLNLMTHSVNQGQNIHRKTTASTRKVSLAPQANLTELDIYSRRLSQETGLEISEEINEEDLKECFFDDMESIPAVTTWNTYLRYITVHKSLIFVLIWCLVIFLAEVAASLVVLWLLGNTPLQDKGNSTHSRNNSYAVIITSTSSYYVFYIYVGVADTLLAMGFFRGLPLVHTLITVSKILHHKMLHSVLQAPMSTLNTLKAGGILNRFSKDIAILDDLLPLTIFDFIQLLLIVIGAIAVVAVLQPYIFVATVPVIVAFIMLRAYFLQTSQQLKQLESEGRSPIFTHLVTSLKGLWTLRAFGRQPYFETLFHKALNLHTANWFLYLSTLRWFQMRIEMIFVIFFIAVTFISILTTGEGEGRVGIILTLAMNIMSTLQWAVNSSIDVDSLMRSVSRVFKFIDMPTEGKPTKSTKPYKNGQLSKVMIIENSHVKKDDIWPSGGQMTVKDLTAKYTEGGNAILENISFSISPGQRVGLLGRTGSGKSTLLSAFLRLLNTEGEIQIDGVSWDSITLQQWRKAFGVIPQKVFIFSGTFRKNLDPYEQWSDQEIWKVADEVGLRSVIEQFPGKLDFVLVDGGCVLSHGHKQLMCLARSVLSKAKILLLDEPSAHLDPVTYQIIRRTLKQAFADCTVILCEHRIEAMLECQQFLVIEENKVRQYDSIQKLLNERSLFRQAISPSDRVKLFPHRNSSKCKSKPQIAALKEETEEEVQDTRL

In the case of `O=c1ccc2ccc3occc3c2o1` [isopsoralen], the “stimulation of wt-CFTR-mediated I− influx” value (“stimulation” for short) (human wt-CFTR [1]) is reported as “stimulated wt-CFTR-mediated I^− influx in a concentration-dependent way”.

For `O=C(O)c1ccc(/C=C2\SC(=S)N(c3cccc(C(F)(F)F)c3)C2=O)cc1` [CFTRinh-172, reference compound], the “effect on osthole-stimulated chloride secretion” value (rat colonic mucosa) was “completely abolished the osthole-stimulated chloride secretion” and the “block of coumarin-stimulated Cl− current” value (human wt-CFTR [2]; CFTRinh-172 at 20 μmol/L) was “completely blocked the activations”.

In the case of `COc1ccc2ccc(=O)oc2c1CC=C(C)C` [osthole], the “increase of fluid secretion rate compared to the saline control” value [3] is given as 3.34 fold, the Kd (ΔF508-CFTR [4]) is given as roughly 10 µM and the “affinity in potentiating ΔF508-CFTR lower than in activating wt-CFTR” value (ΔF508-CFTR [5]) is given as greater than 200 fold. The “stimulation” value (human wt-CFTR [1]) was “stimulated wt-CFTR-mediated I^− influx in a concentration-dependent way” and the Kd (human wt-CFTR [2]) was less than 0.05 µM.

For `CC(C)=CCOc1c2occc2cc2ccc(=O)oc12` [imperatorin], the “stimulation” value (human wt-CFTR [1]) was “stimulated wt-CFTR-mediated I^− influx in a concentration-dependent way”.

With `COc1cc2ccc(=O)oc2cc1OC` [scoparone] the “stimulation” value (human wt-CFTR [1]) was “stimulated wt-CFTR-mediated I^− influx in a concentration-dependent way”.
